Measurements taken from ChEMBL document CHEMBL2169813, “Cell death triggered by synthetic flavonoids in human leukemia cells is amplified by the inhibition of extracellular signal-regulated kinase signaling” (Eur J Med Chem, 2012).
The source made the active and inactive calls. No cut-off for these calls is given here.

Columns and labels:
[1] = tested on: HL-60; assay: Induction of apoptosis in human HL60 cells assessed as hypodiploid cells level incubated for 24 hrs in presence of 2 uM p38MAPK inhibitor SB203580 by flow cytometry; format: functional, cell-based
Outline: (§1)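 HL-60 cells preincubated 1 h with PD98059 (10 µM), SP600125 (10 µM) or SB203580 (2 µM), then treated with compound. Hypodiploid (apoptotic) cells quantified by flow cytometry of propidium iodide-stained nuclei. Three independent experiments, each in triplicate.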

[2] = tested on: HL-60; assay: Induction of apoptosis in human HL60 cells assessed as hypodiploid cells level incubated for 24 hrs in presence of 10 uM JNK/SAPK inhibitor SP600125 by flow cytometry; format: functional, cell-based; outline: as §1
[3] = target: T1, Mitogen-activated protein kinase; ERK1/ERK2 (Homo sapiens) (UniProt P27361+P28482); assay: Induction of ERK1/2 phosphorylation in human HL60 cells after 30 mins in presence of 10 uM MEK1/2 inhibitor PD98059 by Western blotting; format: cell-based; details: HL-60
T1 sequence (P27361 whole entry, looked up): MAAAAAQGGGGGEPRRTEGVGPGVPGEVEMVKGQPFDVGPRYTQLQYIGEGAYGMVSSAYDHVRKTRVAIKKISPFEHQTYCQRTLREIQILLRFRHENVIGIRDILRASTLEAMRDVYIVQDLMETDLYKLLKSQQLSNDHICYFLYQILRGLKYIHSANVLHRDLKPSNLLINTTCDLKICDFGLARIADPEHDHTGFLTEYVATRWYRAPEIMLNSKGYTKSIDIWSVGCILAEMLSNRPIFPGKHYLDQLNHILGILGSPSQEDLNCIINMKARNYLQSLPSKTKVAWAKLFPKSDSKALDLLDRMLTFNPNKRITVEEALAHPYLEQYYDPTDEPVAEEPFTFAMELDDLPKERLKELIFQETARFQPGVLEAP
T1 sequence (P28482 whole entry, looked up): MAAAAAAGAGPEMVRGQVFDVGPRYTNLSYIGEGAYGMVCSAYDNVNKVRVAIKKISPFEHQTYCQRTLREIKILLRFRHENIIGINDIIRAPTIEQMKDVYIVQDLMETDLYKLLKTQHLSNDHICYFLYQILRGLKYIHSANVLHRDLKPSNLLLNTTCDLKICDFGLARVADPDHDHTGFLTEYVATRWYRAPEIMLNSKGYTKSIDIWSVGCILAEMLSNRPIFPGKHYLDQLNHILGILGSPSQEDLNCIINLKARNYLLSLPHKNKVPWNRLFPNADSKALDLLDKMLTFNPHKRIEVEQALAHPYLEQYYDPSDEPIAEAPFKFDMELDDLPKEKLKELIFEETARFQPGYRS
Outline: (§2)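 HL-60 cells (1 × 10⁶/mL) treated with compound (10–30 µM) for various times. Where used, PD98059 (10 µM) was added 1 h beforehand. Lysates run on 10% SDS-PAGE and immunoblotted for phosphorylated ERK 1/2, JNK/SAPK or p38MAPK. Blots stripped and reprobed for the total kinase as loading control.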

[4] = tested on: HL-60; assay: Increase in apoptosis in human HL60 cells assessed as hypodiploid cells level incubated for 24 hrs in presence of 10 uM MEK1/2 inhibitor PD98059 by flow cytometry (reference value: 15%); format: functional; outline: as §1
[5] = target: T2, c-Jun N-terminal kinase, JNK (Homo sapiens) (UniProt P45983+P53779+P45984); assay: Induction of JNK/SAPK phosphorylation in human HL60 cells after 6 hrs by Western blotting; format: cell-based; details: HL-60; outline: as §2
[6] = target: T1, Mitogen-activated protein kinase; ERK1/ERK2 (Homo sapiens); assay: Induction of ERK1/2 phosphorylation in human HL60 cells after 6 hrs by Western blotting; format: cell-based; details: HL-60; outline: as §2
[7] = target: T3, MAP kinase p38 (Homo sapiens) (UniProt O15264+Q15759+Q16539+P53778); assay: Induction of p38MAPK phosphorylation in human HL60 cells after 4 hrs by Western blotting; format: cell-based; details: HL-60; outline: as §2
[8] = target: T3, MAP kinase p38 (Homo sapiens); assay: Induction of p38MAPK phosphorylation in human HL60 cells after 30 mins by Western blotting; format: cell-based; details: HL-60; outline: as §2
[9] = target: T2, c-Jun N-terminal kinase, JNK (Homo sapiens); assay: Induction of JNK/SAPK phosphorylation in human HL60 cells after 30 mins by Western blotting; format: cell-based; details: HL-60; outline: as §2
[10] = tested on: HL-60; assay: Induction of apoptosis in human HL60 cells assessed as hypodiploid cells level at 30 uM incubated for 24 hrs in presence of caspase-9 inhibitor z-LEHD-fmk by flow cytometry; format: functional, cell-based
Outline: (§3)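 HL-60 cells given 30 µM compound for 24 h, alone or with z-VAD-fmk (100 µM), z-DEVD-fmk, z-IETD-fmk or z-LEHD-fmk (each 50 µM). Propidium iodide staining, hypodiploid cells quantified by flow cytometry. Three independent experiments, each in triplicate.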

[11] = tested on: HL-60; assay: Induction of apoptosis in human HL60 cells assessed as hypodiploid cells level at 30 uM incubated for 24 hrs in presence of caspase-8 inhibitor z-IETD-fmk by flow cytometry; format: functional, cell-based; outline: as §3
[12] = tested on: HL-60; assay: Induction of apoptosis in human HL60 cells assessed as hypodiploid cells level at 30 uM incubated for 24 hrs in presence of caspase-3 and -7 inhibitor z-DEVD-fmk by flow cytometry; format: functional, cell-based; outline: as §3
[13] = tested on: HL-60; assay: Induction of apoptosis in human HL60 cells assessed as hypodiploid cells level at 30 uM incubated for 24 hrs in presence of caspase inhibitor z-VAD-fmk by flow cytometry; format: functional, cell-based; outline: as §3
[14] = tested on: HL-60; assay: Induction of procaspase-7 processing in human HL60 cells at 30 uM incubated for 24 hrs by immunoblotting method; format: functional, cell-based
Outline: (§4)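 HL-60 cells (1 × 10⁶/mL) exposed to compound, harvested at 24 h. Lysed in Tris-HCl pH 7.4/Triton X-100 buffer with phosphatase and protease inhibitors, 15 min at 4 °C. Equal protein run on SDS-PAGE (7.5% PARP, 12.5% caspases) and immunoblotted on PVDF. β-Actin used as loading control.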

[15] = tested on: HL-60; assay: Induction of procaspase-3 processing in human HL60 cells at 30 uM incubated for 24 hrs by immunoblotting method; format: functional, cell-based; outline: as §4
[16] = tested on: HL-60; assay: Induction of procaspase-6 processing in human HL60 cells at 30 uM incubated for 24 hrs by immunoblotting method; format: functional, cell-based; outline: as §4
[17] = tested on: HL-60; assay: Induction of Bid protein cleavage in human HL60 cells at 30 uM incubated for 24 hrs by Western blotting method; format: functional, cell-based; outline: as §4
[18] = tested on: HL-60; assay: Induction of procaspase-9 cleavage in human HL60 cells at 30 uM incubated for 24 hrs by immunoblotting method; format: functional, cell-based; outline: as §4
[19] = tested on: HL-60; assay: Induction of procaspase-8 hydrolysis in human HL60 cells at 30 uM incubated for 24 hrs by immunoblotting method; format: functional, cell-based; outline: as §4
[20] = tested on: HL-60; assay: Induction of cytochrome-c release in human HL60 cells at 30 uM incubated for 24 hrs by immunoblotting method; format: functional, cell-based
Outline: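 HL-60 cells treated 24 h with 30 µM compound. Cytosolic extracts immunoblotted for cytochrome c released from mitochondria. β-Actin used as loading control.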

[21] = tested on: HL-60; assay: Induction of caspase activation in human HL60 cells assessed as increase in PARP cleavage at 30 uM incubated for 24 hrs by immunoblotting method; format: functional, cell-based; outline: as §4
[22] = tested on: HL-60; assay: Induction of p21'Cip1 protein expression in human HL60 cells at 30 uM incubated for 24 hrs by Western blotting method; format: functional, cell-based; outline: as §4
[23] = tested on: HL-60; assay: Induction of cyclin D1 protein expression in human HL60 cells at 30 uM incubated for 24 hrs by Western blotting method; format: functional, cell-based; outline: as §4
[24] = tested on: HL-60; assay: Cell cycle arrest in human HL60 cells assessed as accumulation at S phase at 30 uM incubated for 24 hrs by flow cytometry (reference value: 16.7 +/- 0.5%); format: functional
[25] = tested on: HL-60; assay: Cell cycle arrest in human HL60 cells assessed as accumulation at G2/M phase at 30 uM incubated for 24 hrs by flow cytometry (reference value: 33.2 +/- 2.1%); format: functional
[26] = tested on: HL-60; assay: Cell cycle arrest in human HL60 cells assessed as accumulation at G1 phase at 30 uM incubated for 24 hrs by flow cytometry (reference value: 48 +/- 1.6%); format: functional
[27] = tested on: HL-60; assay: Cell cycle arrest in human HL60 cells assessed as accumulation at G2/M phase at 10 uM incubated for 24 hrs by flow cytometry (reference value: 33.2 +/- 2.1%); format: functional
[28] = tested on: HL-60; assay: Cell cycle arrest in human HL60 cells assessed as accumulation at G1 phase at 10 uM incubated for 24 hrs by flow cytometry (reference value: 48 +/- 1.6%); format: functional
[29] = tested on: HL-60; assay: Cell cycle arrest in human HL60 cells assessed as accumulation at S phase at 10 uM incubated for 24 hrs by flow cytometry (reference value: 16.7 +/- 0.5%); format: functional
[30] = tested on: HL-60; assay: Cell cycle arrest in human HL60 cells assessed as accumulation at subG1 phase at 10 uM incubated for 24 hrs by flow cytometry (reference value: 2.3 +/- 0.5%); format: functional
[31] = tested on: HL-60; assay: Induction of DNA fragmentation in human HL60 cells at 30 uM incubated for 24 hrs by agarose gel electrophoresis; format: functional, cell-based
Outline: (§5)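 HL-60 cells treated with the indicated concentrations. Genomic DNA extracted, run on agarose gel and visualised under UV after ethidium bromide staining, looking for internucleosomal fragmentation.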

[32] = tested on: HL-60; assay: Induction of DNA fragmentation in human HL60 cells at 10 uM incubated for 24 hrs by agarose gel electrophoresis; format: functional, cell-based; outline: as §5
[33] = tested on: HL-60; assay: Induction of apoptosis in human HL60 cells assessed as incidence of condensed and fragmented chromatin at 30 uM incubated for 24 hrs by fluorescent microscopy; format: functional, cell-based
[34] = tested on: PBMC; assay: Induction of MLL gene cleavage in human proliferating PBMCs at 30 uM incubated for 16 hrs by inverse PCR method; format: functional, cell-based
Outline: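 Peripheral blood mononuclear cells exposed to 30 µM compound for 16 h. Genomic DNA digested with Xba I and circularised. Nested inverse PCR (MF1–MR1, then MF2–MR2). Wild-type MLL removed by Pvu II digestion before PCR to reveal rearrangement products.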

[35] = tested on: HL-60; assay: Cytotoxicity against human HL60 cells assessed as cell viability after 48 hrs at 30 uM by MTT assay; format: functional; details: HL-60, 48 h, read-out: Activity
Outline: (§6)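 HL-60 cells, quiescent (fresh) PBMC and phytohemagglutinin-activated healthy human PBMC cultured 48 h over a concentration range of compound. Proliferation measured. Means ± SE of two independent experiments, each in triplicate.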

[36] = tested on: HL-60; assay: Cytotoxicity against human HL60 cells after 72 hrs by MTT assay; format: functional, cell-based; details: HL-60, 72 h
Outline: (§7)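 MTT colorimetric assay on HL-60 and HL-60/MX1 cells (RPMI 1640, 10% heat-inactivated FBS), 72 h exposure, absorbance 570 nm. IC50 obtained graphically by curve fitting. Means ± S.E. of three independent experiments, each in triplicate.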

[37] = target: T1, Mitogen-activated protein kinase; ERK1/ERK2 (Homo sapiens); assay: Induction of ERK1/2 phosphorylation in human HL60 cells after 30 mins by Western blotting; format: cell-based; details: HL-60; outline: as §2
[38] = tested on: HL-60; assay: Cell cycle arrest in human HL60 cells assessed as accumulation at subG1 phase at 30 uM incubated for 24 hrs by flow cytometry (reference value: 2.3 +/- 0.5%); format: functional
[39] = Cytotoxicity against human HL60/MX1 cells after 72 hrs by MTT assay; format: functional, cell-based; details: HL60/MX1, 72 h; outline: as §7
[40] = Cytotoxicity against human proliferating PBMCs assessed as cell viability after 48 hrs at 30 uM by MTT assay; format: cell-based, PBMC; details: read-out: Activity; outline: as §6
[41] = tested on: HL-60; assay: Cytotoxicity against human HL60 cells at 100 uM after 72 hrs by MTT assay
[42] = tested on: HL-60; assay: Induction of apoptosis in human HL60 cells assessed as changes in nuclear morphology at 30 uM incubated for 24 hrs by fluorescence microscopy (reference value: 4.9 +/- 1.0%)

Question: For `COC(=O)c1c(C)c(C)cc2c(=O)cc(-c3ccccc3C)oc12`, which Activity [1] is on record?
Answer: Active

Question: And the Activity [2]?
Answer: Active

Question: And the Activity [3]?
Answer: inactive

Question: And the Activity [4]?
Answer: 25%

Question: What about the Activity [5] of the same compound?
Answer: Active

Question: And the Activity [6]?
Answer: Active

Question: And the Activity [7]?
Answer: inactive

Question: What about the Activity [8] of the same compound?
Answer: Active

Question: And the Activity [9]?
Answer: Active

Question: And the Activity [10]?
Answer: inactive

Question: And the Activity [11]?
Answer: inactive

Question: What about the Activity [12] of the same compound?
Answer: inactive

Question: What about the Activity [13] of the same compound?
Answer: inactive

Question: What about the Activity [14] of the same compound?
Answer: Active

Question: What about the Activity [15] of the same compound?
Answer: Active

Question: And the Activity [16]?
Answer: Active

Question: What about the Activity [17] of the same compound?
Answer: Active

Question: What about the Activity [18] of the same compound?
Answer: Active

Question: What about the Activity [19] of the same compound?
Answer: Active

Question: What about the Activity [20] of the same compound?
Answer: Active

Question: And the Activity [21]?
Answer: Active

Question: What about the Activity [22] of the same compound?
Answer: Active

Question: What about the Activity [23] of the same compound?
Answer: Active

Question: What about the Activity [24] of the same compound?
Answer: 7.6%

Question: And the Activity [25]?
Answer: 11.8%

Question: What about the Activity [26] of the same compound?
Answer: 48.1%

Question: What about the Activity [27] of the same compound?
Answer: 24.4%

Question: What about the Activity [28] of the same compound?
Answer: 53%

Question: What about the Activity [29] of the same compound?
Answer: 16.6%

Question: What about the Activity [30] of the same compound?
Answer: 5.5%

Question: And the Activity [31]?
Answer: Active

Question: What about the Activity [32] of the same compound?
Answer: Active

Question: And the Activity [33]?
Answer: Active

Question: And the Activity [34]?
Answer: Active

Question: What about the viability at 30 µM [35] of the same compound?
Answer: 25%

Question: And the IC50 [36]?
Answer: 10.1 µM

Question: What about the Activity [37] of the same compound?
Answer: Active

Question: What about the Activity [38] of the same compound?
Answer: 28.5%

Question: What about the IC50 [39] of the same compound?
Answer: 18.9 µM

Question: What about the viability at 48 h, 30 µM [40] of the same compound?
Answer: 75%

Question: What about the Activity [41] of the same compound?
Answer: Active

Question: What about the Activity [42] of the same compound?
Answer: 26.9%
